Data from ChEMBL document CHEMBL1124333, “Prostaglandin photoaffinity probes: synthesis and biological activity of azide-substituted 16-phenoxy- and 17-phenyl-PGF2 alpha prostaglandins” (J Med Chem, 1989).

What was measured:
[1] = Relative ratio in comparison with PGF2-alpha
[2] = target: T1, Prostaglandin F2-alpha receptor (Bos taurus, UniProt P37289); test: Binding potency towards Prostaglandin F2 alpha receptor (competitive binding) with natural [3H]-PGF 2 alpha in bovine corpora lutea plasma membranes (BCLM)
Procedure, shortened: (§1)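 Bovine corpora lutea were homogenized in ice-cold 10 mM Tris-HCl pH 7.0 with 250 mM sucrose, 1 mM CaCl2, BSA, indomethacin, DTT and protease inhibitors. Membranes were pelleted at 17339g and resuspended at about 1-2 mg protein/mL. They were diluted 1:1 with serum-free culture medium and incubated 90 min, to equilibrium, with [3H]PGF2α and competitor.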

[3] = target: T1, Prostaglandin F2-alpha receptor; test: Binding potency towards PGF-2 alpha receptor (competitive binding) with natural [3H]-PGF 2 alpha in bovine corpora lutea plasma membranes (BCLM); procedure, shortened: as §1
[4] = Relative ratio in comparison with PGF2-alpha in bovine corpus lutea membranes; format: cell membranes
[5] = Relative ratio in comparison with PGF2-alpha in ovine luteal cells; format: cell-based

T1 sequence (P37289 whole entry): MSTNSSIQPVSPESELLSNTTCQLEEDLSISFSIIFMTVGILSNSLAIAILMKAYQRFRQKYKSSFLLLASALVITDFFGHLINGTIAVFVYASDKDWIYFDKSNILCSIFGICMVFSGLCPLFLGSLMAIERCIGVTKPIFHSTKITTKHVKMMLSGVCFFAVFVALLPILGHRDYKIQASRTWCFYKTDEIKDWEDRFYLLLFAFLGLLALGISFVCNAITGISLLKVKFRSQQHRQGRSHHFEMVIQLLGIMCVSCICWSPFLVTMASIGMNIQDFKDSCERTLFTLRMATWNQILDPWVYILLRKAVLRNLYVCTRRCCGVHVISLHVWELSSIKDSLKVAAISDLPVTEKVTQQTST

Row | Structure (SMILES) | Ratio [1] | IC50 [2] [µM] | IC50 [3] [µM] | Ratio [4] | Ratio [5]
1 | [N-]=[N+]=Nc1ccc(CC[C@@H](O)/C=C/[C@@H]2[C@@H](C/C=C\CCCC(=O)O)[C@@H](O)C[C@H]2O)cc1I | 490 | 68 | – | – | –
2 | COC(=O)CCC/C=C\C[C@@H]1C(/C=C/[C@@H](O)CCc2ccccc2)[C@H](O)C[C@@H]1O (stereo not given in full) | – | – | 2 | 14 | –
3 | COC(=O)CCC/C=C\C[C@@H]1C(/C=C/[C@H](O)CCc2ccccc2)[C@H](O)C[C@@H]1O (stereo not given in full) | – | – | 50 | 360 | –
4 | [N-]=[N+]=Nc1cc(O)cc(OC[C@H](O)/C=C/[C@@H]2[C@@H](C/C=C\CCCC(=O)O)[C@@H](O)C[C@H]2O)c1 | – | – | – | – | 250
5 | [N-]=[N+]=Nc1ccc(CC[C@H](O)/C=C/[C@@H]2[C@@H](C/C=C\CCCC(=O)O)[C@@H](O)C[C@H]2O)c(O)c1 | – | 220 | – | 1600 | 140
6 | [N-]=[N+]=Nc1ccc(CC[C@H](O)/C=C/[C@@H]2[C@@H](C/C=C\CCCC(=O)O)[C@@H](O)C[C@H]2O)cc1I | – | 7 | – | 50 | 8.1
7 | [N-]=[N+]=Nc1ccc(OC[C@H](O)/C=C/[C@@H]2[C@@H](C/C=C\CCCC(=O)O)[C@@H](O)C[C@H]2O)c(O)c1 | – | 120 | – | 860 | –
